In ChEMBL document CHEMBL4196059, “Design, synthesis, and biological evaluation of stable β6.3-Helices: Discovery of non-hemolytic antibacterial peptides” (Eur J Med Chem, 2018):
Activity calls are given as the source filed them. The rule behind the calls is not given here.

Experiments:
Staphylococcus aureus = assay: Growth inhibition of methicillin-resistant Staphylococcus aureus ATCC 43300 at 32 ug/ml after 18 hrs; format: functional; conditions: ATCC 43300, 18 h, read-out: GI
Outline: (§1)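 Mid-log cultures in cation-adjusted Mueller Hinton broth were added at 5×10^5 CFU/mL to wells at a final compound concentration of 32 μg/mL. Plates stood at 37 °C for 18 h. Growth was read by OD600, and % inhibition was computed against media-only and untreated-bacteria controls.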

Escherichia coli = assay: Growth inhibition of Escherichia coli ATCC 25922 at 32 ug/ml after 18 hrs; format: functional; conditions: ATCC 25922, 18 h, read-out: GI
Outline: (§2)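 Mid-log cultures were prepared as above and seeded at 5×10^5 CFU/mL with compound at a final 32 μg/mL, then held static at 37 °C for 18 h. Growth was read as OD600. Percent inhibition was calculated against media-only and bacteria-only controls on the same plate.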

Candida albicans = assay: Growth inhibition of Candida albicans ATCC 90028 at 32 ug/ml after 24 hrs by OD530 light-scattering microspectrophotometric method; conditions: ATCC 90028, 24 h, read-out: GI
Klebsiella pneumoniae = assay: Growth inhibition of multidrug-resistant Klebsiella pneumoniae ATCC 700603 at 32 ug/ml after 18 hrs; format: functional; conditions: ATCC 700603, 18 h, read-out: GI; outline: as §1
Acinetobacter baumannii = assay: Growth inhibition of Acinetobacter baumannii ATCC 19606 at 32 ug/ml after 18 hrs; format: functional; conditions: ATCC 19606 = CIP 70.34 = JCM 6841, 18 h, read-out: GI; outline: as §2
Pseudomonas aeruginosa = assay: Growth inhibition of Pseudomonas aeruginosa ATCC 27853 at 32 ug/ml after 18 hrs; format: functional; conditions: ATCC 27853, 18 h, read-out: GI; outline: as §2
Cryptococcus neoformans = assay: Growth inhibition of Cryptococcus neoformans H99 ATCC 208821 at 32 ug/ml after 24 hrs by resazurin dye-based microspectrophotometric assay; format: functional; conditions: var. grubii H99 ATCC 208821, 24 h, read-out: GI
Outline: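 Yeasts were grown 3 days on YPD agar at 30 °C, suspended from five colonies and diluted in YNB broth to a final 2.5×10^3 CFU/mL. Compound at a final 32 μg/mL; incubated 24 h at 35 °C without shaking. C. albicans was read at OD530. C. neoformans was read as OD600–570 after resazurin (0.001% final) and a further 2 h at 35 °C. Fluconazole was the standard.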

[1] = Hemolytic activity against human RBC at 0.39 uM after 1 hr by Drabkin's assay relative to control; format: ADME, cell-based, Erythrocyte; conditions: human red blood cells (erythrocytes), read-out: Activity
[2] = Hemolytic activity against human RBC at 0.78 uM after 1 hr by Drabkin's assay relative to control; format: ADME, cell-based, Erythrocyte; conditions: human red blood cells (erythrocytes), read-out: Activity
[3] = Hemolytic activity against human RBC at 100 uM after 1 hr by Drabkin's assay relative to control; format: ADME, cell-based, Erythrocyte; conditions: human red blood cells (erythrocytes), read-out: Activity
[4] = Hemolytic activity against human RBC at 25 uM after 1 hr by Drabkin's assay relative to control; format: ADME, cell-based, Erythrocyte; conditions: human red blood cells (erythrocytes), read-out: Activity
[5] = Hemolytic activity against human RBC at 1.56 uM after 1 hr by Drabkin's assay relative to control; format: ADME, cell-based, Erythrocyte; conditions: human red blood cells (erythrocytes), read-out: Activity
[6] = Hemolytic activity against human RBC at 50 uM after 1 hr by Drabkin's assay relative to control; format: ADME, cell-based, Erythrocyte; conditions: human red blood cells (erythrocytes), read-out: Activity
[7] = Hemolytic activity against human RBC at 12.5 uM after 1 hr by Drabkin's assay relative to control; format: ADME, cell-based, Erythrocyte; conditions: human red blood cells (erythrocytes), read-out: Activity
[8] = Hemolytic activity against human RBC at 6.25 uM after 1 hr by Drabkin's assay relative to control; format: ADME, cell-based, Erythrocyte; conditions: human red blood cells (erythrocytes), read-out: Activity
[9] = Hemolytic activity against human RBC at 3.125 uM after 1 hr by Drabkin's assay relative to control; format: ADME, cell-based, Erythrocyte; conditions: human red blood cells (erythrocytes), read-out: Activity
Erythrocyte = assay: Hemolytic activity against human RBC after 1 hr by Drabkin's assay; format: ADME, cell-based
Lipid bilayer = assay: Induction of pore formation in POPC vesicles at 20 uM after 3 hrs by carboxyfluorescein dye leakage assay; conditions: in the assay text read “after 3 mins” for “after 3 hrs”
Outline: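 POPC or DOPC liposomes were hydrated in 10 mM HEPES, 100 mM KCl, pH 7.4, containing 50 mM carboxyfluorescein. Size was checked by dynamic light scattering, and vesicles were used at 2.2×10^10 per mL. Peptide at 20 μM was equilibrated with vesicles for 3 min, and dye leakage was measured.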

## CN1CCCN1C(=O)[C@@H]1CCCN1C(=O)N1CCCN1C(=O)[C@@H]1CCCN1C(=O)N1CCCN1C(=O)[C@@H]1CCCN1C(=O)N1CCCN1C(=O)[C@@H]1CCCN1C(=O)N1CCCN1C(=O)[C@@H]1CCCN1C(=O)N1CCCN1C(=O)[C@@H]1CCCN1C(=O)N1CCCN1C(=O)[C@@H]1CCCN1C(=O)N1CCCN1C(=O)[C@@H]1CCCN1C(=O)N1CCCN1C(=O)OCc1ccccc1
Staphylococcus aureus
  inhibition of growth at 32 µg/mL: 25.1%
Escherichia coli
  inhibition of growth at 32 µg/mL: 3.93%
Candida albicans
  inhibition of growth at 32 µg/mL: 3.49%
Klebsiella pneumoniae
  inhibition of growth at 32 µg/mL: 3.93%
Acinetobacter baumannii
  inhibition of growth at 32 µg/mL: -6.74%
Pseudomonas aeruginosa
  inhibition of growth at 32 µg/mL: -3.91%
Cryptococcus neoformans
  inhibition of growth at 32 µg/mL: -5.68%

## CC(C)(C)OC(=O)[C@@H]1CCCN1C(=O)N1CCCN1C(=O)[C@@H]1CCCN1C(=O)N1CCCN1C(=O)[C@@H]1CCCN1C(=O)N1CCCN1C(=O)[C@@H]1CCCN1C(=O)N1CCCN1C(=O)[C@@H]1CCCN1C(=O)N1CCCN1C(=O)[C@@H]1CCCN1C(=O)N1CCCN1C(=O)[C@@H]1CCCN1C(=O)N1CCCN1C(=O)[C@@H]1CCCN1C(=O)N1CCCN1.Cl
[1]
  hemolysis at 1 h, 0.39 µM: -0.181%
[2]
  hemolysis at 1 h, 0.78 µM: -0.903%
[3]
  hemolysis at 1 h, 100 µM: -0.181%
[4]
  hemolysis at 1 h, 25 µM: -0.271%
[5]
  hemolysis at 1 h, 1.56 µM: 0%
[6]
  hemolysis at 1 h, 50 µM: 0%
[7]
  hemolysis at 1 h, 12.5 µM: 0.181%
[8]
  hemolysis at 1 h, 6.25 µM: 0%
[9]
  hemolysis at 1 h, 3.125 µM: -0.361%
Erythrocyte
  Activity: Dose-dependent effect

## CC(C)(C)OC(=O)[C@@H]1CCCN1C(=O)N1CCCN1C(=O)[C@@H]1CCCN1C(=O)N1CCCN1C(=O)[C@@H]1CCCN1C(=O)N1CCCN1C(=O)[C@@H]1CCCN1C(=O)N1CCCN1C(=O)[C@@H]1CCCN1C(=O)N1CCCN1C(=O)[C@@H]1CCCN1C(=O)N1CCCN1C(=O)[C@@H]1CCCN1C(=O)N1CCCN1C(=O)[C@@H]1CCCN1C(=O)N1CCCN1
Lipid bilayer
  Activity: inactive

## CC(C)(C)OC(=O)[C@@H]1CCCN1C(=O)N1CCCN1C(=O)[C@@H]1CCCN1C(=O)N1CCCN1C(=O)[C@@H]1CCCN1C(=O)N1CCCN1C(=O)[C@@H]1CCCN1C(=O)N1CCCN1
Staphylococcus aureus
  inhibition of growth at 32 µg/mL: 5.04%
Escherichia coli
  inhibition of growth at 32 µg/mL: 4.06%
Candida albicans
  inhibition of growth at 32 µg/mL: 4.64%
Klebsiella pneumoniae
  inhibition of growth at 32 µg/mL: 4.07%
Acinetobacter baumannii
  inhibition of growth at 32 µg/mL: -8.79%
Lipid bilayer
  Activity: inactive
Pseudomonas aeruginosa
  inhibition of growth at 32 µg/mL: 4.45%
Cryptococcus neoformans
  inhibition of growth at 32 µg/mL: -4.84%
Erythrocyte
  Activity: Dose-dependent effect

## O=C([C@@H]1CCCN1C(=O)N1CCCN1C(=O)[C@@H]1CCCN1C(=O)N1CCCN1C(=O)[C@@H]1CCCN1C(=O)N1CCCN1C(=O)[C@@H]1CCCN1C(=O)N1CCCN1C(=O)[C@@H]1CCCN1C(=O)N1CCCN1C(=O)[C@@H]1CCCN1C(=O)N1CCCN1C(=O)[C@@H]1CCCN1C(=O)N1CCCN1C(=O)[C@@H]1CCCN1)N1CCCN1
Staphylococcus aureus
  inhibition of growth at 32 µg/mL: 22.8%
Escherichia coli
  inhibition of growth at 32 µg/mL: 1.9%
Candida albicans
  inhibition of growth at 32 µg/mL: 2.38%
Klebsiella pneumoniae
  inhibition of growth at 32 µg/mL: 1.9%
Acinetobacter baumannii
  inhibition of growth at 32 µg/mL: -4.27%
Pseudomonas aeruginosa
  inhibition of growth at 32 µg/mL: -6.95%
Cryptococcus neoformans
  inhibition of growth at 32 µg/mL: -2.7%

## CC(C)(C)OC(=O)N1CCC[C@H]1C(=O)N1CCCN1C(=O)N1CCC[C@H]1C(=O)N1CCCN1C(=O)N1CCC[C@H]1C(=O)N1CCCN1C(=O)N1CCC[C@H]1C(=O)N1CCCN1C(=O)OCc1ccccc1
[1]
  hemolysis at 1 h, 0.39 µM: 0.227%
[2]
  hemolysis at 1 h, 0.78 µM: 0.189%
[3]
  hemolysis at 1 h, 100 µM: 0%
[4]
  hemolysis at 1 h, 25 µM: 0.227%
[5]
  hemolysis at 1 h, 1.56 µM: 0.189%
[6]
  hemolysis at 1 h, 50 µM: -0.379%
[7]
  hemolysis at 1 h, 12.5 µM: 0.038%
[8]
  hemolysis at 1 h, 6.25 µM: -0.152%
[9]
  hemolysis at 1 h, 3.125 µM: 0.038%
Erythrocyte
  Activity: Dose-dependent effect
